The record followed here is ChEMBL document CHEMBL4138139, “Discovery of VU6005649, a CNS Penetrant mGlu7/8 Receptor PAM Derived from a Series of Pyrazolo[1,5-a]pyrimidines” (ACS Med Chem Lett, 2017).

Each structure is given as a SMILES string. Calls of active or inactive are those of the source. No cut-off for these calls is given here.

A word on the IC50: it is the concentration that inhibits the measured activity by half. By EC50 is commonly meant the midpoint of the concentration-response curve. What is called inhibition is the percentage by which the read-out fell short of the control.

The target of one data set is T1, Cytochrome P450 1A2 (Homo sapiens, UniProt P05177).
T1 sequence (P05177 whole entry): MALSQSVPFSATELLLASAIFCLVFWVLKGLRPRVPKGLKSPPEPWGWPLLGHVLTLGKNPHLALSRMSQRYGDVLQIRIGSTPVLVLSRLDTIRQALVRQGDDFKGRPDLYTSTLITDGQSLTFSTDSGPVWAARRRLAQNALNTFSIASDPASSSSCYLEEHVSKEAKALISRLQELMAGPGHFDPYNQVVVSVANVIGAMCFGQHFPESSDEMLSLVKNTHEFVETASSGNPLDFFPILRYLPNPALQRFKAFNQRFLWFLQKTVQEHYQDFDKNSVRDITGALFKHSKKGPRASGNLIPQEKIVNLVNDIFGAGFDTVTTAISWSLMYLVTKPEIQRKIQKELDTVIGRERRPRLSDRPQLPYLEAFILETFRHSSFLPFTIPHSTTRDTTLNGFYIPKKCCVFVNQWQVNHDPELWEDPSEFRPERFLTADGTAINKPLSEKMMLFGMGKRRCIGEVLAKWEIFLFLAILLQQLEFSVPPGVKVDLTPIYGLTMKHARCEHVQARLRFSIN
The data set is described as follows: Inhibition of CYP1A2 in human liver microsomes using phenacetin as substrate preincubated for 15 mins followed by NADPH addition measured after 8 mins by LC-MS/MS analysis. The class given is ADME.

The target in a further data set is Cytochrome P450 3A4 (Homo sapiens, UniProt P08684). Put plainly: Inhibition of CYP3A4 in human liver microsomes using midazolam as substrate preincubated for 15 mins followed by NADPH addition measured after 8 mins by LC-MS/MS analysis. The class given is ADME. On the technique in general: Liver microsomes are vesicles of endoplasmic reticulum, rich in cytochrome P450 enzymes.

Data set [1] has as its target Metabotropic glutamate receptor 1 (Rattus norvegicus, UniProt P23385). The data set is described as follows: Positive allosteric modulation of rat mGlu1 receptor expressed in HEK cells assessed as increase in glutamate-induced calcium flux incubated for 142 secs followed by glutamate addition measured after 120 secs by Fluo4-AM dye based fluorescence assay. It counts as functional, cell-based. For orientation: A change in cytosolic calcium serves as a functional read-out for many receptors and channels.

In data set [2] the target is Alpha-1A adrenergic receptor (Rattus norvegicus) (UniProt P43140). The data set is described as follows: Displacement of [3H] prazosin from Wistar rat alpha1a receptor at 10 uM measured after 60 mins by scintillation counting method relative to control. The essentials:
(§1)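 Single-concentration screen at 10 μM in an outsourced profiling panel of 68 GPCRs, ion channels and transporters. Activity read out as percent inhibition of specific radioligand binding.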
(Displacement assays read how much labelled ligand stays bound in the presence of the test substance.)

The target of data set [3] is Alpha-1B adrenergic receptor (Rattus norvegicus) (UniProt P15823). The data set is described as follows: Displacement of [3H] prazosin from Wistar rat alpha1b receptor at 10 uM measured after 60 mins by scintillation counting method relative to control. In short, it runs like this: as §1
Sequence of Alpha-1B adrenergic receptor (Rattus norvegicus) (P15823 whole entry): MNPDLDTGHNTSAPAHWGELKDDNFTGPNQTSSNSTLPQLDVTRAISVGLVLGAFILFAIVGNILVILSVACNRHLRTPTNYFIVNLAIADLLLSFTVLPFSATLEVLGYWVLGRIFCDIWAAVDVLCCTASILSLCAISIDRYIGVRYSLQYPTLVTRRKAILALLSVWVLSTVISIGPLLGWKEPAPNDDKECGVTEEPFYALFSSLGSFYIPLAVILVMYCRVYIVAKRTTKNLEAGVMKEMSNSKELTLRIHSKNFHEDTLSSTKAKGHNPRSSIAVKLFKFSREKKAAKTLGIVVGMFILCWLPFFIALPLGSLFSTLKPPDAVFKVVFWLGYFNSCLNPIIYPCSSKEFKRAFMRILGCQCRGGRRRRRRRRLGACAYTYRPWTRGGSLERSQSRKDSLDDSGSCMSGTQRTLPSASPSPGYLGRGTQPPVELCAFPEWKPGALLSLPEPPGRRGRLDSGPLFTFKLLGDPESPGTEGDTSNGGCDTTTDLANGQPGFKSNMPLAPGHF
Data set [4] concerns the target Alpha-1D adrenergic receptor (Homo sapiens) (UniProt P25100). The data set is described as follows: Displacement of [3H] prazosin from recombinant human alpha1d receptor expressed in HEK293 cell membranes at 10 uM measured after 60 mins by scintillation counting method relative to control. The essentials:
as §1

Data set [5] addresses Alpha-2A adrenergic receptor (Homo sapiens) (UniProt P08913). Put plainly: Displacement of [3H]rauwolscine from full length human recombinant alpha2a receptor expressed in CHOK1 cells at 10 uM after 60 mins by scintillation counting method relative to control. It counts as cell-based. In short, it runs like this:
(§2)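 Single-concentration screen at 10 μM within a commercial lead-profiling panel of 68 GPCRs, ion channels and transporters. Activity read as percent inhibition of specific radioligand binding to each target.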

Data set [6] addresses Beta-2 adrenergic receptor (Homo sapiens) (UniProt P07550). Put plainly: Displacement of [3H] CGP-12177 from recombinant human beta2 receptor expressed in CHO cell membranes co-expressing human NBR1 at 10 uM after 60 mins by scintillation counting method relative to control. The essentials:
as §1

The target in data set [7] is B1 bradykinin receptor (Homo sapiens) (UniProt P46663). Put plainly: Displacement of [3H]kallidin (des-Arg10, Leu9) from recombinant human bradykinin B1 receptor expressed in CHOK1 cell membranes at 10 uM measured after 60 mins by scintillation counting method relative to control. The essentials: as §2
Data set [8] addresses D(2) dopamine receptor (Homo sapiens) (UniProt P14416). Put plainly: Displacement of [3H] spiperone from recombinant human D2S receptor expressed in CHO cell membranes at 10 uM after 120 mins by scintillation counting method relative to control. In short, it runs like this:
as §2

Data set [9] has as its target D(3) dopamine receptor (Homo sapiens) (UniProt P35462). Put plainly: Displacement of [3H] spiperone from recombinant human D3 receptor expressed in CHO cell membranes at 10 uM after 120 mins by scintillation counting method relative to control. In short, it runs like this:
as §2

Data set [10] addresses Endothelin-1 receptor (Homo sapiens) (UniProt P25101). The data set is described as follows: Displacement of [125I] endothelin-1 from recombinant human ETA receptor expressed in CHOK1 cell membranes at 10 uM after 120 mins by scintillation counting method relative to control. The essentials:
as §1

Data set [11] has as its target Endothelin receptor type B (Homo sapiens) (UniProt P24530). The data set is described as follows: Displacement of [125I] endothelin-1 from recombinant human ETB receptor expressed in CHOK1 cell membranes at 10 uM after 120 mins by scintillation counting method relative to control. The essentials: as §1
Data set [12] deals with Gamma-aminobutyric acid type B receptor subunit 1 (Homo sapiens) (UniProt Q9UBS5). The data set is described as follows: Displacement of [3H] CGP-54626 from recombinant human GABAB isoform 1a receptor expressed in CHOK1 cell membranes at 10 uM after 180 mins by scintillation counting method relative to control. In short, it runs like this:
as §1

Data set [13] deals with Cysteinyl leukotriene receptor 1 (Homo sapiens) (UniProt Q9Y271). The data set is described as follows: Displacement of [3H] LTD4 from recombinant human CysLT1 receptor expressed in CHOK1 cell membranes at 10 uM after 30 mins by scintillation counting method relative to control. In short, it runs like this: as §1
Sequence of Cysteinyl leukotriene receptor 1 (Homo sapiens) (Q9Y271 whole entry): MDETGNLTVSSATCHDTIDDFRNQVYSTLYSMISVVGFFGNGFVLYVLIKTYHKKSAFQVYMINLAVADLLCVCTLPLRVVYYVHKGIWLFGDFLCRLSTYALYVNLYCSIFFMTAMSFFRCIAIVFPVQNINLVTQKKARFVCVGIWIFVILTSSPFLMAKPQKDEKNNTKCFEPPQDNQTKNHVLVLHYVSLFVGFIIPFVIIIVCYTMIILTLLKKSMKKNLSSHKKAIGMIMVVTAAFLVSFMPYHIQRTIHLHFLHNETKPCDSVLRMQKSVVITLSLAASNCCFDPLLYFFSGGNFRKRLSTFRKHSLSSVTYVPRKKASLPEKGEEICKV
In data set [14] the target is Melatonin receptor type 1A (Homo sapiens) (UniProt P48039). Put plainly: Inhibition of human MT1 receptor at 10 uM relative to control. In short, it runs like this: as §2
Sequence of Melatonin receptor type 1A (Homo sapiens) (P48039 whole entry): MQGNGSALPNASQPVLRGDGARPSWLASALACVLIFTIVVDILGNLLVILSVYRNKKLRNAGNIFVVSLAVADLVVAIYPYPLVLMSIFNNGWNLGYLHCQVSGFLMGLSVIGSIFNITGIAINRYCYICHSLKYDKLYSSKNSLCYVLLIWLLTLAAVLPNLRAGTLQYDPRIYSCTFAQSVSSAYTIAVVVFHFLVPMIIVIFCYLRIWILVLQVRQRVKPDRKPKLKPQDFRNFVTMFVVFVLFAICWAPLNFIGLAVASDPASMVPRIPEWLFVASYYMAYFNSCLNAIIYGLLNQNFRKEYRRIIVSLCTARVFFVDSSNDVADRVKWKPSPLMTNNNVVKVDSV
In data set [15] the target is Muscarinic acetylcholine receptor M1 (Homo sapiens) (UniProt P11229). The data set is described as follows: Displacement of [3H] N-methylscopolamine from recombinant human M1 receptor expressed in CHOK1 cell membranes at 10 uM after 120 mins by scintillation counting method relative to control. In short, it runs like this: as §1
Sequence of Muscarinic acetylcholine receptor M1 (Homo sapiens) (P11229 whole entry): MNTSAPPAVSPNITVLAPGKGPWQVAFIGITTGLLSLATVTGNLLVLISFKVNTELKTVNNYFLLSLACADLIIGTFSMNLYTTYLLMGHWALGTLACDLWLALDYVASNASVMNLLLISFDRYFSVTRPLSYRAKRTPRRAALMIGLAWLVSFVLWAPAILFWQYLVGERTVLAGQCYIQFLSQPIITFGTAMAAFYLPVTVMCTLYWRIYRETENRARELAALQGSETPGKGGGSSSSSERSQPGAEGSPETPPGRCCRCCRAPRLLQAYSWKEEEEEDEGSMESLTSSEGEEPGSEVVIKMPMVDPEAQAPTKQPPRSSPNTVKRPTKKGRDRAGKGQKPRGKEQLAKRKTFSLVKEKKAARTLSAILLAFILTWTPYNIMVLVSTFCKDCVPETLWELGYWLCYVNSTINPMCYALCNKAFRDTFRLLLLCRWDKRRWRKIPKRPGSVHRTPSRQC
Data set [16] deals with Delta-type opioid receptor (Homo sapiens) (UniProt P41143). Put plainly: Displacement of [3H] naltrindole from recombinant human delta opioid receptor expressed in HEK293 cell membranes at 10 uM after 60 mins by scintillation counting method relative to control. In short, it runs like this:
as §1

The species entered for data set [17] is Rattus norvegicus. The data set is described as follows: Displacement of [3H] GABA from GABA transporter in Wistar rat cerebral cortical membranes at 10 uM measured after 20 mins by scintillation counting method relative to control. In short, it runs like this:
as §1

The species entered for a further data set is Homo sapiens. The data set is described as follows: Displacement of [125I] epibatidine from human nAChR expressed in IMR32 cell membranes at 10 uM after 60 mins by scintillation counting method relative to control. In short, it runs like this:
as §1

Data set [18] has as its target Sigma non-opioid intracellular receptor 1 (Homo sapiens) (UniProt Q99720). Put plainly: Displacement of [3H] haloperidol from sigma1 receptor in human Jurkat cells at 10 uM after 4 hrs by scintillation counting method relative to control. The class given is cell-based. The essentials:
as §1

The species named for data set [19] is Rattus norvegicus. Put plainly: Time at which total brain concentration stays above in vitro mGlu7 EC50 in rat. It counts as ADME, organism-based. As to conditions: in vivo.
Data set [20] deals with Rattus norvegicus. Put plainly: Antipsychotic activity in rat assessed as inhibition of amphetamine-induced hyperlocomotion at 30 mg/kg, ip. The class given is functional, organism-based. In short, it runs like this: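 Rats given 30 mg/kg IP in 10% Tween 80/H2O, challenged with amphetamine 0.75 mg/kg s.c.; locomotor activity measured.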

Sequence of D(3) dopamine receptor (Homo sapiens) (P35462 whole entry): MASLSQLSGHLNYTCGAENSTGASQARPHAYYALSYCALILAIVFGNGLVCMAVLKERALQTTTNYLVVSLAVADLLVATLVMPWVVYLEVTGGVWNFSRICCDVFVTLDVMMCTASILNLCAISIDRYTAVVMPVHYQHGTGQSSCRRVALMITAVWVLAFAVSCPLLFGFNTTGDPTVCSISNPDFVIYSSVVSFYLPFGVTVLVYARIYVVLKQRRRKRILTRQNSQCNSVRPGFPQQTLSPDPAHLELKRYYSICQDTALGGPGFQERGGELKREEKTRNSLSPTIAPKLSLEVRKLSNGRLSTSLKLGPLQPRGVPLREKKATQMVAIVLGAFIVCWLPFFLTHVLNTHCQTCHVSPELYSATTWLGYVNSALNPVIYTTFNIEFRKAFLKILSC
Sequence of Sigma non-opioid intracellular receptor 1 (Homo sapiens) (Q99720 whole entry): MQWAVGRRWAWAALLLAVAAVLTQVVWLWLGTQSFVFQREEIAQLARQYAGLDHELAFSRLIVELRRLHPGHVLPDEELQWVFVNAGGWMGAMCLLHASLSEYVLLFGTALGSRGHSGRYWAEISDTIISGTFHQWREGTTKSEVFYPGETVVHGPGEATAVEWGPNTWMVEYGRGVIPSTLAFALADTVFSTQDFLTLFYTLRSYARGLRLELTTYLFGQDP
Sequence of D(2) dopamine receptor (Homo sapiens) (P14416 whole entry): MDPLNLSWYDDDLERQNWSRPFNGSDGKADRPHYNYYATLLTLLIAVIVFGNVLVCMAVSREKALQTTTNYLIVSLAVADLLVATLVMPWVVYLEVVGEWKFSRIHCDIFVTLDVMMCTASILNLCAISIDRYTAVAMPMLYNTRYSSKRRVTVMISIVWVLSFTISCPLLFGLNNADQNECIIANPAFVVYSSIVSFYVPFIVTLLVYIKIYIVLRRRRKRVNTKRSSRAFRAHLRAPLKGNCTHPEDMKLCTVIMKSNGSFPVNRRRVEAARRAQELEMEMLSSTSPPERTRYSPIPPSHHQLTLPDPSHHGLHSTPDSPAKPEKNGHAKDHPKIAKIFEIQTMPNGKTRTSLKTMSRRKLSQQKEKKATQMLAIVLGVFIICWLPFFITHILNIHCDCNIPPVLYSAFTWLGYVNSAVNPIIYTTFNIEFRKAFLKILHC
Sequence of Delta-type opioid receptor (Homo sapiens) (P41143 whole entry): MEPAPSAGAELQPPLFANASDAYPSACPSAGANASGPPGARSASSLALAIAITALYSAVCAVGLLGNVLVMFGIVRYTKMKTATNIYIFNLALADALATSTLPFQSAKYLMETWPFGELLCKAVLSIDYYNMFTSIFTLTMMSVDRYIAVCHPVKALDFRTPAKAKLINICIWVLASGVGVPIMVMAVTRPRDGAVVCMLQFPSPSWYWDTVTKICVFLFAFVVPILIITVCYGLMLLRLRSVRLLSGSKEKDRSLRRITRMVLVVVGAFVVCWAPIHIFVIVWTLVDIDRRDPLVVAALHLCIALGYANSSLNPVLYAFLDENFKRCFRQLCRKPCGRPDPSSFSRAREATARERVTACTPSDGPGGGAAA
Sequence of Gamma-aminobutyric acid type B receptor subunit 1 (Homo sapiens) (Q9UBS5 whole entry, canonical isoform): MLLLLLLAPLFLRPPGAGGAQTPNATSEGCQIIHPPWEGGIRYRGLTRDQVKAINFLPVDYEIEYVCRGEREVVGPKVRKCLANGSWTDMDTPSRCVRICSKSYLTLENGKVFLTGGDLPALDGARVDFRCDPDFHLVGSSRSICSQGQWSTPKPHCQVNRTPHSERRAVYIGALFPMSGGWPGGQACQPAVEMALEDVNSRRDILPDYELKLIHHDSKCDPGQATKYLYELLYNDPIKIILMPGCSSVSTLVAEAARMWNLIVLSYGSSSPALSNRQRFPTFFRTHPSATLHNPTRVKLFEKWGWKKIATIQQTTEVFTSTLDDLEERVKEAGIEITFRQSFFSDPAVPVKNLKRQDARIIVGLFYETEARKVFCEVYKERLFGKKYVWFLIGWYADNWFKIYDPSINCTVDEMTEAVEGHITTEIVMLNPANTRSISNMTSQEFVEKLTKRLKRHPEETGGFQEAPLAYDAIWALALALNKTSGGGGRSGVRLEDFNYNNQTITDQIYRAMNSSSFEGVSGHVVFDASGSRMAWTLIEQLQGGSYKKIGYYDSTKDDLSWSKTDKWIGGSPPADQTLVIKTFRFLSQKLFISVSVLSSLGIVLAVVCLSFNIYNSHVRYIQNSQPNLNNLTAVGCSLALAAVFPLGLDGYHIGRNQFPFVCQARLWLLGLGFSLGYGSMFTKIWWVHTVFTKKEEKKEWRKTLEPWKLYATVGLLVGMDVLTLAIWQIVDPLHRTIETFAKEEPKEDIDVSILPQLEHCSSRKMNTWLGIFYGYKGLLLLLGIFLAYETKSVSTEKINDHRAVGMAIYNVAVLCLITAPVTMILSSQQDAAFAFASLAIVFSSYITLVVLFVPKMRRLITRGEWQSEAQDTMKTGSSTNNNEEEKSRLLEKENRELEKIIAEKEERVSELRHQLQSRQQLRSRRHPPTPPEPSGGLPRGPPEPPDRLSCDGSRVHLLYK
Sequence of Alpha-2A adrenergic receptor (Homo sapiens) (P08913 whole entry): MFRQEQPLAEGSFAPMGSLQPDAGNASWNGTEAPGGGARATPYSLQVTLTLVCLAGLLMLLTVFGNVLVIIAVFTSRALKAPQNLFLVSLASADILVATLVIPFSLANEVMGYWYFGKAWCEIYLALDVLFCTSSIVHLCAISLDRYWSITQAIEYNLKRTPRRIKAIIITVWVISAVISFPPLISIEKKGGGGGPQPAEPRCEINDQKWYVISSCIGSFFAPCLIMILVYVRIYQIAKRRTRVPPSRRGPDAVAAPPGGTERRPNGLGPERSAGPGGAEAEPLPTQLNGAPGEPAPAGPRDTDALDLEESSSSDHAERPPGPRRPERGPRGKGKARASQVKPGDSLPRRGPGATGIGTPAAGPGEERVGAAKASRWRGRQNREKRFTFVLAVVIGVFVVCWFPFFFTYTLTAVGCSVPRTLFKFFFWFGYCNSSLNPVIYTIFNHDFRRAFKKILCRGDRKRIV
Sequence of Endothelin-1 receptor (Homo sapiens) (P25101 whole entry): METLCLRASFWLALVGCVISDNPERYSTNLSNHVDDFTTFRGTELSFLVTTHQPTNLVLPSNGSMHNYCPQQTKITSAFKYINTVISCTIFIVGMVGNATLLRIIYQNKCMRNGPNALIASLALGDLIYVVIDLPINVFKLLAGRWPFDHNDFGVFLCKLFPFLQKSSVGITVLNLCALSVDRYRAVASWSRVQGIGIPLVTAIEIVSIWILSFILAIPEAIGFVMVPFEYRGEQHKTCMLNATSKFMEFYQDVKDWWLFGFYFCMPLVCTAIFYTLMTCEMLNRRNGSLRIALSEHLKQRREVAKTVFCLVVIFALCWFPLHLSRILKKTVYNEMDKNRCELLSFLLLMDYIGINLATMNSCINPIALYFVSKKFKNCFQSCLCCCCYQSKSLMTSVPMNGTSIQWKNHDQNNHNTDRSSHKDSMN

On to `COc1ccc(-c2c(C)nn3c(C(F)(F)F)cc(C)nc23)c(F)c1F`, for which the 50% inhibitory concentration (IC50) is 3.08 µM on Cytochrome P450 1A2 and more than 30 µM at Cytochrome P450 3A4. The concentration for a half-maximal effect (EC50) in data set [1] was more than 10 µM. For the same molecule, the inhibition in data set [2], in [3], in data set [4], in [5], in data set [6] and in data set [7] was less than 50% each time. Moreover, the inhibition in data set [8], in [9], in data set [10], in data set [11], in data set [12] and in data set [13] was less than 50% each time. For the same molecule, the inhibition (in [14]; in data set [15]; in data set [16]; in the data set listed under Rattus norvegicus [17]; in the data set listed under Homo sapiens; in data set [18]) was less than 50% each time. In the data set listed under Rattus norvegicus [19], the Time was found to be 2 h. For the same molecule, the inhibition entry in the data set on Rattus norvegicus [20] was “inactive”.
